Results collected from several papers.
Each line is one published result; the experiments were not run side by side.
Target: Tyrosine-protein kinase Lck (LCK, Homo sapiens, UniProt P06239)

`FC(F)(F)Oc1cccc(-c2cnc3ccc(-c4ccncc4)nn23)c1` gave a remaining binding of 35% (cell-free assay; competition with immobilised ligand; 5 µM).
For `Nc1ncc2c(n1)-c1c([nH]c3ccc(C#CC4CC4)cc13)CCCC2`, the remaining binding was 100% (binding; competition with immobilised ligand; 1 µM).
`C[C@@H]1CCN(c2nccc(-c3cnn4ncccc34)n2)C1` gave a remaining binding of 93% (binding; 1 µM).
`O=C(c1ccc(Nc2ncc(Cl)c(-c3cc4ccccc4s3)n2)cc1)N1CCC(N2CCCC2)CC1` gave a remaining binding of 21% (binding; competition with immobilised ligand; 1 µM).
For `c1cncc(-c2cccc(Nc3nccc(NC4CCCCC4)n3)c2)c1`, the remaining binding was 6.6% (binding; competition with immobilised ligand; 10 µM).
`COc1ccc2c(c1)O[C@@H](c1ccc(OC)c(OC)c1)C[C@H]2NC(=O)C1(c2ccc3c(c2)OC(F)(F)O3)CC1` gave a remaining binding of 100% (cell-free assay; competition with immobilised ligand; 1 µM).
With `Cc1cnc(Nc2ccc(C(=O)N3CCC(N4CCCC4)CC3)cc2)nc1-c1cc2ccccc2s1` the remaining binding was 2.7% (binding; competition with immobilised ligand; 1 µM).
With `CNCc1ccccc1-c1csc([C@H](C)Nc2nc(C)nc3cc(OC)c(OC)cc23)c1` the remaining binding was 100% (cell-free assay; competition with immobilised ligand; 1 µM).
`O=C(Nc1c[nH]nc1C(=O)NC1CCNCC1)c1cc(F)cc(F)c1` gave a remaining binding of 100% (binding; competition with immobilised ligand; 1 µM).
The remaining binding of `CN(CCCC(F)(F)F)c1nccc(-c2cnn3ncccc23)n1` is reported as 89% (binding; 1 µM).
`CN([C@@H]1CCc2c(CC(=O)O)c3cc(S(C)(=O)=O)ccc3n2C1)S(=O)(=O)c1ccc(F)cc1` has a remaining binding of 100% (cell-free assay; competition with immobilised ligand; 1 µM).
For `c1cnn2ncc(-c3ccnc(N4CCC45COC5)n3)c2c1`, the remaining binding was 99% (binding; 1 µM).
`CC1=C(C#N)[C@@H](c2ccc3[nH]nc(C)c3c2)C(C#N)=C(c2ccc(Cl)cc2)N1` has a remaining binding of 100% (cell-free assay; competition with immobilised ligand; 1 µM).
For `CNC(=O)[C@@H]1CC[C@@H](n2c(-c3ccc4cnccc4c3)nc3ccc(C(=O)NCc4cccc(C(N)=O)c4)cc32)C1`, the remaining binding was 94% (binding; competition with immobilised ligand; 1 µM).
The remaining binding of `CCCOc1ccc([C@@H]2[C@@H](C(=O)O)[C@H](c3ccc4c(c3)OCO4)CN2CC(=O)Nc2c(CC)cccc2CC)cc1` is reported as 100% (cell-free assay; competition with immobilised ligand; 1 µM).
`O=C(NCCCN1CCOCC1)c1ccc(Nc2ncc(Cl)c(-c3ccc(Cl)s3)n2)cc1` gave a remaining binding of 100% (binding; competition with immobilised ligand; 1 µM).
